Converted amounts (≈) assume the structure as drawn. The source made the active and inactive calls. The rule behind the calls is not given here.
Legend:
[1] = tested on: T-24; assay: Cytotoxicity against human T24 cells after 48 hrs by MTT assay; type: functional, cell-based; conditions: T-24, 48 h
Outline: (§1)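 T24, DU145 and MCF7 grown in high-glucose DMEM with 10% fetal calf serum and penicillin/streptomycin. BALB/3T3 mouse fibroblasts grown in the same medium with 10% newborn calf serum. Cells seeded at 10 000/well for 24 h, then exposed 48 h at 37 C. MTT 0.5 mg/mL for 2 h, formazan dissolved in DMSO, read at 550 nm. EC50 is the concentration that lowers MTT reduction by 50% versus untreated control.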

[2] = Lipophilicity, log P of the compound; type: physicochemical; conditions: octanol/water
[3] = tested on: DU-145; assay: Cytotoxicity against human DU145 cells after 48 hrs by MTT assay; type: functional, cell-based; conditions: DU-145, 48 h; outline: as §1
[4] = tested on: BALB/3T3; assay: Cytotoxicity against mouse BALB/3T3 cells after 48 hrs by MTT assay; type: cell-based; conditions: BALB/3T3, 48 h; outline: as §1
[5] = tested on: MCF7; assay: Cytotoxicity against human MCF7 cells after 48 hrs by MTT assay; type: functional, cell-based; conditions: MCF7, 48 h; outline: as §1
[6] = tested on: T-24; assay: Induction of apoptosis in human T24 cells assessed as increase of caspase-3-mediated DEVDase activity at 100 ug/ml after 6 hrs; type: functional
Outline: (§2)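 T24 cells exposed 6 or 24 h at 37 C, washed twice in PBS, lysed and centrifuged. Supernatant incubated with DEVD-AFC substrate, cleavage followed kinetically at room temperature (ex 380 nm, em 500 nm). Activity given as U/mg protein, protein by Lowry method with BSA standard.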

[7] = tested on: T-24; assay: Induction of apoptosis in human T24 cells assessed as increase of caspase-3-mediated DEVDase activity at 10 ug/ml after 24 hrs; type: functional; outline: as §2
[8] = tested on: T-24; assay: Anticancer activity against human T24 cells assessed as decreased in intracellular ATP level at 100 ug/ml after 6 hrs by ATPlite assay; type: functional, cell-based
Outline: (§3)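 T24 cells in high-glucose DMEM with 10% FCS were exposed 6 h at 37 C to compound over a 1–100 range, alongside untreated controls. Intracellular ATP was measured by ATPlite luminescence kit. Groups were compared by one-way ANOVA with Bonferroni test.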

[9] = tested on: T-24; assay: Induction of apoptosis in human T24 cells assessed as increase of caspase-3-mediated DEVDase activity at 1 ug/ml after 24 hrs; type: functional; outline: as §2
[10] = tested on: T-24; assay: Anticancer activity against human T24 cells assessed as decreased in intracellular ATP level after 6 hrs by ATPlite assay; type: functional, cell-based; outline: as §3
[11] = tested on: T-24; assay: Induction of apoptosis in human T24 cells assessed as increase of caspase-3-mediated DEVDase activity at 1 ug/ml after 6 hrs; type: functional; outline: as §2
[12] = tested on: T-24; assay: Induction of apoptosis in human T24 cells assessed as increase of caspase-3-mediated DEVDase activity at 10 ug/ml after 6 hrs; type: functional; outline: as §2
[13] = tested on: T-24; assay: Anticancer activity against human T24 cells assessed as inhibition of cell proliferation at 10 ug/ml after 10 days using crystal violet staining by clonogenic assay; type: functional
Outline: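 T24 cells (500) seeded at single-cell density and left to adhere overnight. Compound exposure 24 h, then washed with warm PBS and regrown 10 days in fresh medium. Colonies stained with crystal violet to score clonogenic survival.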

[14] = tested on: T-24; assay: Induction of apoptosis in human T24 cells assessed as increase of caspase-3-mediated DEVDase activity at 100 ug/ml after 24 hrs; type: functional; outline: as §2
[15] = tested on: T-24; assay: Induction of apoptosis in human T24 cells assessed as increase of caspase-3-mediated DEVDase activity at 5 ug/ml after 4 hrs; type: functional; conditions: in the assay text read “5 uM” for “5 ug/ml”
Outline: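 Positive-control arm: T24 cells exposed to sanguinarine for 4 h. Lysate supernatant then assayed for DEVD-AFC cleavage kinetically at room temperature (ex 380/em 500 nm), expressed as U/mg protein.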

Row | SMILES | logP ([2]; read-out: logP) | logP [2] | EC50 [1] [µg/mL] | EC50 [3] [µg/mL] | EC50 [4] [µg/mL] | EC50 [5] [µg/mL] | Activity [6] [U/mg] | Activity [7] [U/mg] | Activity [8] | Activity [9] [U/mg] | Activity [10] | Activity [11] [U/mg] | Activity [12] [U/mg] | inhibition at 10 µg/mL ([13]; T-24, 240 h) [%] | Activity [14] [U/mg] | Activity [13] | Activity [15] [U/mg]
1 | CN(C1=CC(=O)c2ccccc2C1=O)c1ccccc1 | 2.34 |  | 8.4 (≈ 31.9 µM) | 20.9 (≈ 79.4 µM) | 43.3 (≈ 164 µM) | 7.8 (≈ 29.6 µM) |  |  |  |  |  |  |  |  |  |  | 
2 | COc1ccc(NC2=CC(=O)c3ccccc3C2=O)cc1 | 1.43 |  | 8.1 (≈ 29 µM) | 7.6 (≈ 27.2 µM) | 35.7 (≈ 128 µM) | 3.7 (≈ 13.2 µM) | 3.4 | 4.5 | Active | 5 | Dose-dependent effect | 5.9 | 5 | 75 | 3.4 |  | 
3 | O=C1C=C(Nc2ccccc2)C(=O)c2ccccc21 | 1.55 |  | 1.2 (≈ 4.81 µM) | 4 (≈ 16 µM) | 0.2 (≈ 0.802 µM) | 2.6 (≈ 10.4 µM) |  |  |  |  |  |  |  |  |  |  | 
4 | O=C1C=C(Nc2ccc(O)cc2)C(=O)c2ccccc21 | 1.16 |  | 2.3 (≈ 8.67 µM) | 0.9 (≈ 3.39 µM) | 6 (≈ 22.6 µM) | 0.8 (≈ 3.02 µM) | 3 | 4.9 | Active | 5.1 | Dose-dependent effect | 6 | 2.7 |  | 4 | Active | 
5 | C[n+]1cc2c3c(ccc2c2ccc4cc5c(cc4c21)OCO5)OCO3 [SANGUINARIUM] |  |  |  |  |  |  |  |  |  |  |  |  |  |  |  |  | 639.2
6 | Cc1ccccc1NC1=CC(=O)c2ccccc2C1=O | 2.04 |  | 7.7 (≈ 29.2 µM) | 7.7 (≈ 29.2 µM) | 6.2 (≈ 23.5 µM) | 0.8 (≈ 3.04 µM) |  |  |  |  |  |  |  |  |  |  | 
7 | O=C1C(Cl)=C(Nc2ccc(O)cc2)C(=O)c2ccccc21 | 1.2 |  | 0.6 (≈ 2 µM) | 1.9 (≈ 6.34 µM) | 0.6 (≈ 2 µM) | 2.8 (≈ 9.34 µM) |  |  |  |  |  |  |  |  |  |  | 

More lines, main results first:

Row | logP ([2]; read-out: logP) | logP [2] | SMILES | EC50 [1] [µg/mL] | EC50 [3] [µg/mL] | EC50 [4] [µg/mL] | EC50 [5] [µg/mL] | Activity [6] [U/mg] | Activity [7] [U/mg] | Activity [8] | Activity [9] [U/mg] | Activity [10] | Activity [11] [U/mg] | Activity [12] [U/mg] | inhibition at 10 µg/mL ([13]; T-24, 240 h) [%] | Activity [14] [U/mg] | Activity [13] | Activity [15] [U/mg]
8 | 1.46 |  | COc1ccc(NC2=C(Cl)C(=O)c3ccccc3C2=O)cc1 | 438 (≈ 1390 µM) | > 1000 | 13.7 (≈ 43.7 µM) | > 1000 |  |  |  |  |  |  |  |  |  |  | 
9 | 2.08 |  | Cc1ccccc1NC1=C(Cl)C(=O)c2ccccc2C1=O | 9.3 (≈ 31.2 µM) | 25.8 (≈ 86.7 µM) | 3.2 (≈ 10.7 µM) | 4.9 (≈ 16.5 µM) |  |  |  |  |  |  |  |  |  |  | 
10 |  | 1.59 | O=C1C(Cl)=C(Nc2ccccc2)C(=O)c2ccccc21 | 14.8 (≈ 52.2 µM) | 66.8 (≈ 235 µM) | 9.1 (≈ 32.1 µM) | 6.3 (≈ 22.2 µM) |  |  |  |  |  |  |  |  |  |  | 
11 | 2.38 |  | CN(C1=C(Cl)C(=O)c2ccccc2C1=O)c1ccccc1 | 6 (≈ 20.2 µM) | 6.7 (≈ 22.5 µM) | 0.8 (≈ 2.69 µM) | 1.2 (≈ 4.03 µM) |  |  |  |  |  |  |  |  |  |  | 
12 | 1.34 |  | COc1ccc(OC)c(NC2=C(Cl)C(=O)c3ccccc3C2=O)c1 | 2.4 (≈ 6.98 µM) | 6 (≈ 17.5 µM) | 0.7 (≈ 2.04 µM) | 4.6 (≈ 13.4 µM) |  |  |  |  |  |  |  |  |  |  | 
13 | 1.3 |  | COc1ccc(OC)c(NC2=CC(=O)c3ccccc3C2=O)c1 | 10.9 (≈ 35.2 µM) | 35.2 (≈ 114 µM) | 11.5 (≈ 37.2 µM) | 1.2 (≈ 3.88 µM) |  |  |  |  |  |  |  |  |  |  | 

— ChEMBL document CHEMBL1629415, “Biological evaluation of donor-acceptor aminonaphthoquinones as antitumor agents” (Eur J Med Chem, 2010)
